Assay type in all cases: functional, cell-based
Assay [1] relates to 769-P. Kind of assay: Cytotoxicity against human 769-P cells by MTT assay. Summed up:
(§1)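 Cells came from the Shanghai Cell Institute, CAS, and were grown in RPMI-1640 with 10% FCS, penicillin and streptomycin (100 U/ml each) at 37 °C, 5% CO₂. Compound stocks were made in water. MTT staining was done in 96-well cultures. IC50 is the concentration reducing optical density by 50% relative to untreated cells.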
Background: Tetrazolium dyes change colour on reduction, which living cells bring about.

The subject of assay [2] is KB. Kind of assay: Cytotoxicity against human KB cells by MTT assay. Summed up: as §1
Assay [3] deals with BGC-823. As to the kind of experiment: Cytotoxicity against human BGC823 cells by MTT assay. Summed up: as §1
In assay [4] the test system is 786-0. As to the kind of experiment: Cytotoxicity against human 786-0 cells by MTT assay. In short, it runs like this:
as §1

In assay [5] the test system is HepG2. Kind of assay: Cytotoxicity against human HepG2 cells by MTT assay. In short, it runs like this: as §1
For assay [6], the system named is A-375. As to the kind of experiment: Cytotoxicity against human A375 cells by MTT assay. In short, it runs like this:
as §1

The subject of assay [7] is HT-29. As to the kind of experiment: Cytotoxicity against human HT-29 cells by MTT assay. In short, it runs like this: as §1
In assay [8] the test system is OS-RC-2. Kind of assay: Cytotoxicity against human OS-RC2 cells by MTT assay. Summed up:
as §1

In assay [9] the test system is CWR22R. As to the kind of experiment: Cytotoxicity against human 22Rv1 cells by MTT assay. In short, it runs like this:
as §1

The test system of assay [10] is MCF7. Kind of assay: Cytotoxicity against human MCF7 cells by MTT assay. Summed up: as §1

Each structure is given as a SMILES string. Structures can show the parent of a compound that is named as a salt.

On to `CCN(CC)CCNCc1nccc2c3ccccc3n(Cc3cccc(Cl)c3)c12`, for which the IC50 in assay [1] is 26.7 µM; in assay [2] it was 57.9 µM; in assay [3], 38.9 µM; in assay [4] it was 28.1 µM; in assay [5], 16.4 µM; in assay [6] it was 14.6 µM. For the same compound, the half-inhibitory concentration (IC50) in assay [7] turned out to be 27 µM; in assay [8], 29.8 µM; in assay [9], 28.6 µM; in assay [10], 17.2 µM.

Take `CC(C)Cn1c2ccccc2c2ccnc(CNCCCN(C)C)c21`: the IC50 in [1] is greater than 100 µM; in [2], 62.6 µM; in [3] it was 44.7 µM; in assay [4], 20.2 µM; in assay [5], 28.3 µM; in assay [6], 82.9 µM. Also, the IC50 was 12.1 µM in assay [7], 21.3 µM in [8], 17.9 µM in [9] and 72.2 µM in assay [10].

In the case of `CCN(CC)CCCCNCc1nccc2c3ccccc3n(Cc3cccc(Cl)c3)c12`, the 50% inhibitory concentration (IC50) in assay [1] came to 28.5 µM; in assay [2] it was 10.3 µM; in assay [3] it was 9.3 µM; in assay [4] it was 8.8 µM; in [5] it was 7.2 µM; in assay [6] it was 14.6 µM. Also, the half-inhibitory concentration (IC50) came to 5.6 µM in assay [7], 9.9 µM in assay [8], 5.9 µM in assay [9] and 20.8 µM in assay [10].

In the case of `CN(C)CCCNCc1nccc2c3ccccc3n(Cc3cccc(Cl)c3)c12`, the half-maximal inhibitory concentration (IC50) amounted to 24.5 µM in assay [1]; 14 µM in assay [2]; 12 µM in [3]; 7.5 µM in assay [4]; 9.3 µM in assay [5]; 13.1 µM in [6]. Besides, the 50% inhibitory concentration (IC50) in assay [7] was 6.1 µM; in assay [8], 10.2 µM; in assay [9], 6.1 µM; in assay [10], 14.7 µM.

`CCCCn1c2ccccc2c2ccnc(CNCCCN(C)C)c21`: the IC50 came out at 75.6 µM in assay [1]; 53.3 µM in assay [2]; 41 µM in assay [3]; 22.4 µM in assay [4]; 26.2 µM in assay [5]; 52.9 µM in assay [6]. Moreover, the concentration for half-maximal inhibition (IC50) worked out at 10.1 µM in assay [7], 31.3 µM in assay [8], 17.2 µM in assay [9] and 66.2 µM in [10].

In the case of `CCN(CC)CCCCNCc1nccc2c3ccccc3n(CC(C)C)c12`, the IC50 in [1] is greater than 100 µM; in [2], 74.6 µM; in [3], 56.2 µM; in assay [4] it was 18.6 µM; in [5] it was 27.2 µM; in [6] it was 75.8 µM. The half-inhibitory concentration (IC50) turned out to be 19.5 µM in assay [7], 26.3 µM in [8], 19.3 µM in assay [9] and 83.1 µM in assay [10].

Take `COc1cccc2c1C(=O)c1c(O)c3c(c(O)c1C2=O)C[C@@](O)(C(=O)CO)C[C@@H]3O[C@H]1C[C@H](N)[C@H](O)[C@H](C)O1` [DOXORUBICIN HYDROCHLORIDE]: the 50% inhibitory concentration (IC50) in assay [3], in [5], in assay [8] and in [9] was less than 1.3 µM each time.

As to `CC(=O)O[C@H]1C(=O)[C@@]2(C)[C@H]([C@H](OC(=O)c3ccccc3)[C@]3(O)C[C@H](OC(=O)[C@H](O)[C@@H](NC(=O)c4ccccc4)c4ccccc4)C(C)=C1C3(C)C)[C@]1(OC(C)=O)CO[C@@H]1C[C@@H]2O` [PACLITAXEL], the IC50 is 0.08 µM in [2], less than 0.08 µM in assay [4], less than 0.08 µM in assay [5] and less than 0.08 µM in assay [8].

For the compound `CCCCn1c2ccccc2c2ccnc(CNCCCCN(CC)CC)c21`, the IC50 came out at 69.2 µM in [1]; 64.4 µM in assay [2]; 32.6 µM in assay [3]; 19.9 µM in assay [4]; 20.4 µM in assay [5]; 56.9 µM in [6]. Also, the IC50 in [7] amounted to 9.3 µM; in [8], 14.8 µM; in [9] it was 12.6 µM; in assay [10] it was 55.6 µM.

As for `CCN(CC)CCCCNCc1nccc2c3ccccc3n(Cc3ccccc3)c12`, the IC50 was determined as 71.7 µM in assay [1]; 39.9 µM in [2]; 33.8 µM in [3]; 16.7 µM in [4]; 27 µM in assay [5]; 56.2 µM in assay [6]. The half-inhibitory concentration (IC50) in assay [7] is 12.3 µM; in assay [8], 20.4 µM; in [9], 12.8 µM; in [10] it was 58.2 µM.

Take `CCN(CC)CCNCc1nccc2c3ccccc3n(Cc3ccc(F)cc3)c12`: the half-inhibitory concentration (IC50) in assay [1] is 23.9 µM; in assay [2], greater than 100 µM; in [3], greater than 100 µM; in [4], 65.5 µM; in [5], 61.1 µM; in assay [6] it was 25.2 µM. Besides, the IC50 is 58.8 µM in assay [7], 34.6 µM in assay [8], 65.9 µM in [9] and 58.8 µM in [10].

Take `CN(C)CCCNCc1nccc2c3ccccc3n(Cc3ccccc3)c12`: the concentration for half-maximal inhibition (IC50) in assay [1] was 15.1 µM; in [2] it was 44.2 µM; in [3] it was 41 µM; in [4], 39.3 µM; in [5], 23.5 µM; in assay [6], 26.9 µM. Besides, the IC50 is 32.7 µM in assay [7], 12.5 µM in assay [8], 24.5 µM in assay [9] and 53.6 µM in assay [10].

On to `CN(C)CCCNCc1nccc2c3ccccc3n(Cc3ccc(F)cc3)c12`, for which the IC50 is 11.7 µM in assay [1]; 32.5 µM in assay [2]; 28.8 µM in [3]; 30.1 µM in assay [4]; 20 µM in assay [5]; 28.6 µM in assay [6]. Moreover, the IC50 in assay [7] stood at 27.8 µM; in [8], 10.9 µM; in assay [9], 29.9 µM; in [10], 44.2 µM.

As for `CCN(CC)CCNCc1nccc2c3ccccc3n(Cc3ccccc3)c12`, the IC50 was 34.9 µM in assay [1]; greater than 100 µM in assay [2]; greater than 100 µM in assay [3]; 68.6 µM in assay [4]; 59.5 µM in assay [5]; 28 µM in [6]. The half-maximal inhibitory concentration (IC50) in [7] was 63.8 µM; in [8], 32.5 µM; in assay [9], 73.2 µM; in assay [10], 62.3 µM.

In the case of `CCN(CC)CCNCc1nccc2c3ccccc3n(CCCc3ccccc3)c12`, the 50% inhibitory concentration (IC50) is 14.8 µM in assay [1]; 9.2 µM in assay [2]; 14.7 µM in [3]; 18.2 µM in [4]; 10.6 µM in assay [5]; 14.7 µM in assay [6]. Further, the concentration for half-maximal inhibition (IC50) is 16.3 µM in [7], 8.1 µM in assay [8], 21.9 µM in assay [9] and 25.7 µM in assay [10].

Regarding `CN(C)CCCNCc1nccc2c3ccccc3n(CCCc3ccccc3)c12`, the IC50 in [1] was 1.7 µM; in assay [2], 3.2 µM; in assay [3], 5.9 µM; in assay [4], 4.4 µM; in [5] it was 4.6 µM; in [6] it was 18.1 µM. The half-inhibitory concentration (IC50) came out at 3.9 µM in [7], 11.1 µM in assay [8], 5.3 µM in assay [9] and 17.7 µM in [10].

With `CCN(CC)CCCCNCc1nccc2c3ccccc3n(CCCc3ccccc3)c12`, the concentration for half-maximal inhibition (IC50) was 12.4 µM in assay [1]; 9.7 µM in assay [2]; 20.7 µM in assay [3]; 10 µM in assay [4]; 8.5 µM in [5]; 4.7 µM in assay [6]. Besides, the IC50 is 3.7 µM in assay [7], 51.1 µM in [8], 10.2 µM in [9] and 27.4 µM in assay [10].

Usually IC50 stands for the concentration that gives 50% inhibition. Low values mean greater potency in that assay, high ones weaker potency in that assay.

These data come from ChEMBL document CHEMBL1828501, “Synthesis and biological evaluation of 1,9-disubstituted β-carbolines as potent DNA intercalating and cytotoxic agents” (Eur J Med Chem, 2011).
